The text below walks through data of ChEMBL document CHEMBL1287787, “Design and synthesis of disubstituted thiophene and thiazole based inhibitors of JNK” (Bioorg Med Chem Lett, 2010).

Data set [1] deals with Mitogen-activated protein kinase 9 (Homo sapiens, UniProt P45984). As to the kind of experiment: Inhibition of recombinant JNK2 after 60 mins by TR-FRET assay. For orientation: Time-resolved FRET reads energy transfer from a long-lived donor to a nearby acceptor.
Data set [2] is described as follows: Metabolic stability in mouse liver microsomes assessed as compound remaining after 30 mins. Type of data set: ADME, Microsome. The settings on record: read-out: Stability. In a few lines:
(§1)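 Test compound incubated with mouse or human liver microsomes for 30 min. Read-out is the percent of parent compound remaining at the end of the incubation.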
On the technique in general: Liver microsomes are vesicles of endoplasmic reticulum, rich in cytochrome P450 enzymes.

The nature of data set [3]: Metabolic stability in human liver microsomes assessed as compound remaining after 30 mins. The class given is ADME, Microsome. The settings on record: read-out: Stability. In a few lines:
as §1

For data set [4], the target named is Mitogen-activated protein kinase 8 (Homo sapiens, UniProt P45983). As to the kind of experiment: Inhibition of recombinant JNK1 after 60 mins by TR-FRET assay.
Mitogen-activated protein kinase 8, sequence (P45983 whole entry): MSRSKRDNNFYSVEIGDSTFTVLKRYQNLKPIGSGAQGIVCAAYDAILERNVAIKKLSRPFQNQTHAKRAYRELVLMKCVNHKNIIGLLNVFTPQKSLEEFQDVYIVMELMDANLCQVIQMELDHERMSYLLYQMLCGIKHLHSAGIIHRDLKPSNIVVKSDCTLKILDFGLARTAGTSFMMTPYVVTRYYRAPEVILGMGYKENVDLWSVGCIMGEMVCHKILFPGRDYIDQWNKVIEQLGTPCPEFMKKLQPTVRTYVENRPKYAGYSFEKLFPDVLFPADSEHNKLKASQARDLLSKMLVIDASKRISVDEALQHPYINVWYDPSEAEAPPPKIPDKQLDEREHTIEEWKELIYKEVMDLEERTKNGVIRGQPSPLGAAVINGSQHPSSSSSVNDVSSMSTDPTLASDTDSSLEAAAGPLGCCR
For data set [5], the target named is Mitogen-activated protein kinase 10 (Homo sapiens, UniProt P53779). Briefly: Inhibition of recombinant JNK3 after 60 mins by TR-FRET assay.
Mitogen-activated protein kinase 10, sequence (P53779 whole entry): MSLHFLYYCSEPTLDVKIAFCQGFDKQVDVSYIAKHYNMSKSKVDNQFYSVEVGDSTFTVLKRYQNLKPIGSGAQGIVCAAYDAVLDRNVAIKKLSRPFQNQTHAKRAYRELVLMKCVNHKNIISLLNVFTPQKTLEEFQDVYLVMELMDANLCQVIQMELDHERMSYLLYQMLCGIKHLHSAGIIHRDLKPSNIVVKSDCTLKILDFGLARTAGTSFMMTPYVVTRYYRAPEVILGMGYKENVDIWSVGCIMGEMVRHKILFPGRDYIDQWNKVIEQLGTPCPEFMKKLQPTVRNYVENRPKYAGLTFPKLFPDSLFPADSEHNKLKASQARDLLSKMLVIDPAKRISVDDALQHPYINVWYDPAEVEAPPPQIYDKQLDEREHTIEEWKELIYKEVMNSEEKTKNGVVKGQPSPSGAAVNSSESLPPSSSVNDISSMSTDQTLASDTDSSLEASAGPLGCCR
For data set [6], the target named is Mitogen-activated protein kinase 1 (Homo sapiens, UniProt P28482). Briefly: Inhibition of recombinant Erk2 after 60 mins by TR-FRET assay.
Mitogen-activated protein kinase 1, sequence (P28482 whole entry): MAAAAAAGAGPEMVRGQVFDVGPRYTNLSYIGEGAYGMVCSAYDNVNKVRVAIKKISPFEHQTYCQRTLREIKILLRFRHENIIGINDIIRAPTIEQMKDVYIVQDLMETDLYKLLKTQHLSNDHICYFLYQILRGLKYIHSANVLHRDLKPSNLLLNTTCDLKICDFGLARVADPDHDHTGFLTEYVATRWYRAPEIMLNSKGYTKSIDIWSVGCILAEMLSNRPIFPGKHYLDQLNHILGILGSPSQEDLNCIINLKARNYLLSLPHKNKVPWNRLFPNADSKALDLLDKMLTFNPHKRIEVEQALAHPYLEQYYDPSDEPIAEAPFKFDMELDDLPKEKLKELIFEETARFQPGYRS
The target in data set [7] is Mitogen-activated protein kinase 14 (Homo sapiens, UniProt Q16539). Briefly: Inhibition of recombinant p38alpha after 60 mins by TR-FRET assay.
Mitogen-activated protein kinase 14, sequence (Q16539 whole entry): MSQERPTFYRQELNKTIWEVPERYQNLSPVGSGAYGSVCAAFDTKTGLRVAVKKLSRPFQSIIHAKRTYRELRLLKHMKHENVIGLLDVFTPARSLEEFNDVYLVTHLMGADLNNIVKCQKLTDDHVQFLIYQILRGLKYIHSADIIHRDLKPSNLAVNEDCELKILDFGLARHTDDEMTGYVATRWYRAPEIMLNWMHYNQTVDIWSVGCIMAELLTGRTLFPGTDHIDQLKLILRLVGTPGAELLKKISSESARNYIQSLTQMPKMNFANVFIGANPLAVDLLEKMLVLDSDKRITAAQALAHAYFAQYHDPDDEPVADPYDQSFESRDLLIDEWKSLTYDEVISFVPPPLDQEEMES
The next data set relates to MDR1. Briefly: Permeability from apical to basolateral side of MDCK cells expressing MDR1 after 120 mins. The class given is ADME, cell-based, Canis lupus familiaris. Particulars: dog, read-out: permeability.

The IC50 is the concentration that gives 50% inhibition.

Mitogen-activated protein kinase 9, sequence (P45984 whole entry): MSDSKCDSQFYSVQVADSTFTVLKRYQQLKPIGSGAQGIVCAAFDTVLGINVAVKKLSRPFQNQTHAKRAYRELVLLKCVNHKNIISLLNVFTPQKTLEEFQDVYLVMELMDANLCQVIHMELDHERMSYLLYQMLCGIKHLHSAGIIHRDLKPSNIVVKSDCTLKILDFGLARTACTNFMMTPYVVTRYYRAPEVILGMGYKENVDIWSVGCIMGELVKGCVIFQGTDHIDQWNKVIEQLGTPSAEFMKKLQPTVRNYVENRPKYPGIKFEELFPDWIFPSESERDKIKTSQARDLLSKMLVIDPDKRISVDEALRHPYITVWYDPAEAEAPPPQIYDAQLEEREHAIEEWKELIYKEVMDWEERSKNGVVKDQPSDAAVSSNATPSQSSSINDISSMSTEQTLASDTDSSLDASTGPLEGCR

On to `COc1ccc(CC(=O)Nc2ccsc2-c2ncco2)cc1`, for which, in data set [1], the IC50 was 11.9 µM. The remaining at 0.5 h is 9% in data set [2] and 14% in data set [3].

Turning to `Cc1nnc(-c2sccc2NC(=O)Cc2cccc3ccccc23)o1`, the IC50 in data set [4] stood at 1.8 µM; in data set [1], 16.3 µM; in data set [5], 2.1 µM. In addition, the remaining at 0.5 h worked out at 0% in data set [2] and 4% in data set [3].

Consider `COc1ccc(CC(=O)Nc2ccsc2-c2c[nH]c(C)n2)cc1`, for which the IC50 in data set [4] is 23.4 µM; in data set [1], greater than 50 µM; in data set [5] it was 27 µM; in data set [6], greater than 50 µM; in data set [7], greater than 50 µM. Further, the remaining at 0.5 h in data set [2] worked out at 0%; in data set [3], 17%. For the same compound, in the data set on MDR1, the Papp A→B at 2 h came out at 33.8 ×10⁻⁶ cm/s.

On to `COC(=O)c1cccnc1NC(=O)Cc1cccc2ccccc12`, for which the IC50 in data set [4], in data set [1] and in data set [5] was greater than 50 µM in each case.

For the compound `COC(=O)c1sccc1NC(=O)Cc1ccc(-c2ccncc2)cc1`, the IC50 in data set [4] was 0.46 µM; in data set [1] it was greater than 50 µM; in data set [5], 0.69 µM.

For the compound `Cc1nc(-c2sccc2NC(=O)Cc2cccc3ccccc23)n(C)n1`, the results for the IC50 in data set [4], in data set [1] and in data set [5] were 30.3 µM, greater than 50 µM and 31.5 µM, respectively. Besides, the remaining at 0.5 h in data set [2] and in data set [3] was 1% throughout.

As for `Cc1n[nH]c(-c2sccc2NC(=O)Cc2cccc3ccccc23)n1`, the values for the IC50 in data set [4], in data set [1] and in data set [5] were 0.25 µM, 2.4 µM and 0.55 µM, respectively. Moreover, the remaining at 0.5 h in data set [2] and in data set [3] was 1% each time.

Turning to `COC(=O)c1sccc1NC(=O)Cc1cccc2ncccc12`, the IC50 is 0.3 µM in data set [4], 3 µM in data set [1] and 0.61 µM in data set [5].

Consider `O=C(Cc1ccccc1)Nc1ccsc1CO`, for which, in data set [5], the IC50 was greater than 50 µM.

For `COC(=O)c1sccc1NC(=O)Cc1ccncc1`, the IC50 in data set [4] was 6.6 µM; in data set [1], greater than 50 µM; in data set [5], 17.2 µM.

Consider `COC(=O)c1sccc1NC(=O)Cc1ccc(OC)cc1`, for which the IC50 in data set [4] worked out at 0.8 µM; in data set [1] it was 14.1 µM; in data set [5] it was 1 µM.

Regarding `COC(=O)c1sccc1NC(=O)Cc1cccs1`, the IC50 in data set [1] turned out to be 21.4 µM.

Regarding `C/C(=N/O)c1sccc1NC(=O)Cc1ccccc1`, the IC50 in data set [5] stood at 29 µM.

Consider `O=C(Cc1cccc2ccccc12)Nc1ccsc1-c1ncn[nH]1`, for which the IC50 was 0.53 µM in data set [4], 3 µM in data set [1] and 0.92 µM in data set [5]. Besides, the figures for the remaining at 0.5 h in data set [2] and in data set [3] were 1% and 11%, respectively.

In the case of `COC(=O)c1sccc1NC(=O)Cc1ccc2ccccc2c1`, the IC50 in data set [4] is 0.6 µM; in data set [1] it was greater than 50 µM; in data set [5], 3.9 µM.

Regarding `COC(=O)c1cscc1NC(=O)Cc1cccc2ccccc12`, the figures for the IC50 in data set [4], in data set [1] and in data set [5] were 0.89 µM, 9.9 µM and 0.9 µM, respectively.

In the case of `COc1ccc(CC(=O)Nc2ccsc2N2CCOC2=O)cc1`, the IC50 in data set [4] was greater than 50 µM; in data set [1], greater than 50 µM; in data set [5] it was 37 µM. The remaining at 0.5 h in data set [2] is 26%; in data set [3], 83%. The Papp A→B at 2 h in the data set on MDR1 was 26 ×10⁻⁶ cm/s.

`COC(=O)c1scnc1NC(=O)Cc1cccc2ccccc12`: the IC50 in data set [4], in data set [1] and in data set [5] was greater than 50 µM in each case.

For `CCOC(=O)c1sccc1NC(=O)Cc1ccccc1`, the values for the IC50 in data set [4], in data set [1] and in data set [5] were 0.3 µM, 46.6 µM and 0.7 µM, respectively.

`CCOC(=O)c1c(C)nsc1NC(=O)Cc1cccc2ccccc12`: the IC50 in data set [4], in data set [1] and in data set [5] was greater than 50 µM throughout.

`COC(=O)c1nonc1NC(=O)Cc1cccc2ccccc12`: the IC50 in data set [4], in data set [1] and in data set [5] was greater than 50 µM throughout.

For the compound `COc1ccc(CC(=O)Nc2ccsc2-n2nccn2)cc1`, the IC50 in data set [4] worked out at 0.83 µM; in data set [1], 5 µM; in data set [5] it was 1.5 µM. The remaining at 0.5 h in data set [2] came out at 1%; in data set [3], 0%. The Papp A→B at 2 h in the data set on MDR1 came out at 15 ×10⁻⁶ cm/s.

Regarding `COC(=O)c1nnsc1NC(=O)Cc1cccc2ccccc12`, the IC50 in data set [4], in data set [1] and in data set [5] was greater than 50 µM each time.

For the compound `COCCN(C)C(=O)c1sccc1NC(=O)Cc1ccccc1`, the IC50 in data set [1] and in data set [5] was greater than 50 µM throughout.

For `Cc1cc(-c2sccc2NC(=O)Cc2cccc3ccccc23)n[nH]1`, the IC50 in data set [1] was 1.5 µM. Besides, the remaining at 0.5 h in data set [2] stood at 1%; in data set [3], 2%.

Consider `COc1ccc(CC(=O)Nc2ccsc2-c2nc(N)n[nH]2)cc1`, for which the IC50 in data set [1] was 8.7 µM; in data set [6] it was greater than 50 µM; in data set [7], greater than 50 µM. The remaining at 0.5 h is 44% in data set [2] and 87% in data set [3]. For the same compound, in the data set on MDR1, the Papp A→B at 2 h was 24.3 ×10⁻⁶ cm/s.

For `COC(=O)c1n[nH]cc1NC(=O)Cc1cccc2ccccc12`, the 50% inhibitory concentration (IC50) in data set [4] was 2.1 µM; in data set [1] it was 26.7 µM; in data set [5] it was 5.4 µM; in data set [6], greater than 50 µM; in data set [7], greater than 50 µM.

As for `Cn1ccc(-c2sccc2NC(=O)Cc2cccc3ccccc23)n1`, the IC50 was 24.1 µM in data set [4], greater than 50 µM in data set [1] and 42.5 µM in data set [5]. Also, the remaining at 0.5 h in data set [2] and in data set [3] was 0% throughout.

As for `COCCNC(=O)c1sccc1NC(=O)Cc1ccccc1`, the IC50 was 2.3 µM in data set [4], greater than 50 µM in data set [1] and 3.8 µM in data set [5].

Take `CC(=O)c1sccc1NC(=O)Cc1ccccc1`: the IC50 in data set [4] was 6.3 µM; in data set [1], greater than 50 µM; in data set [5], 17 µM.

Take `COc1ccc(CC(=O)Nc2ccsc2-c2cnccn2)cc1`: the IC50 in data set [4] was 1.1 µM; in data set [1], 5.7 µM; in data set [5] it was 1.5 µM; in data set [6], greater than 50 µM; in data set [7], greater than 50 µM. Moreover, the remaining at 0.5 h in data set [2] and in data set [3] was 0% throughout. Further, the Papp A→B at 2 h in the data set with MDR1 turned out to be 22.2 ×10⁻⁶ cm/s.

As for `COc1ccc(CC(=O)Nc2ccsc2-c2nc(C(F)(F)F)n[nH]2)cc1`, the IC50 is 3.4 µM in data set [4]; 15 µM in data set [1]; 5.9 µM in data set [5]; greater than 50 µM in data set [6]; greater than 50 µM in data set [7]. For the same compound, the values for the remaining at 0.5 h in data set [2] and in data set [3] were 8% and 71%, respectively.

`CC(C)OC(=O)c1sccc1NC(=O)Cc1ccccc1`: the values for the IC50 in data set [4], in data set [1] and in data set [5] were 0.5 µM, 47.7 µM and 1.4 µM, respectively.

Take `COC(=O)c1ccccc1NC(=O)Cc1cccc2ccccc12`: the IC50 in data set [4] amounted to 2.1 µM; in data set [1], 13.1 µM; in data set [5], 1.7 µM.

Turning to `C=C(C)c1sccc1NC(=O)Cc1ccccc1`, the IC50 in data set [5] is greater than 50 µM.

Regarding `O=C(Cc1cccc2ccccc12)Nc1ccsc1-c1cc[nH]n1`, the IC50 in data set [1] was greater than 50 µM. Also, the remaining at 0.5 h in data set [2] came out at 0%; in data set [3], 5%.

For `COC(=O)c1sccc1NC(=O)Cc1ccccc1`, the IC50 in data set [4] was found to be 0.7 µM; in data set [1], 22.8 µM; in data set [5], 2.7 µM.

Take `Cc1ccncc1NC(=O)Cc1cccc2ccccc12`: the IC50 in data set [4], in data set [1] and in data set [5] was greater than 50 µM in each case.

For the compound `COC(=O)c1sccc1NC(=O)Cc1cccc2cnccc12`, the IC50 in data set [4] was 0.27 µM; in data set [1], 3.1 µM; in data set [5] it was 0.61 µM; in data set [6], greater than 50 µM; in data set [7], greater than 50 µM.

`COC(=O)c1sccc1NC(=O)Cc1ccc(-n2ccnc2)cc1`: the values for the IC50 in data set [4], in data set [1] and in data set [5] were 1 µM, greater than 50 µM and 1.6 µM, respectively.

Take `COC(=O)c1cnccc1NC(=O)Cc1cccc2ccccc12`: the IC50 was found to be 6.4 µM in data set [4], 23.6 µM in data set [1] and 6.5 µM in data set [5].

In the case of `COC(=O)c1sccc1NC(=O)Cc1ccccc1-c1c[nH]nn1`, the results for the IC50 in data set [4], in data set [1] and in data set [5] were 7 µM, 35 µM and 12.6 µM, respectively.

For the compound `O=C(Cc1cccc2ccccc12)Nc1ccsc1-c1nnco1`, the IC50 came to 3.2 µM in data set [4], 27.1 µM in data set [1] and 5.3 µM in data set [5]. Also, the remaining at 0.5 h worked out at 1% in data set [2] and 7% in data set [3].

Turning to `COC(=O)c1sccc1NC(=O)Cc1ccc(C(F)(F)F)cc1`, the IC50 in data set [4] was 2 µM; in data set [1], greater than 50 µM; in data set [5] it was 6.9 µM.

Turning to `COC(=O)c1sccc1NC(=O)Cc1cccc2ccccc12`, the IC50 in data set [4] amounted to 0.4 µM; in data set [1] it was 14.6 µM; in data set [5] it was 1.5 µM.

Turning to `COc1ccc(CC(=O)Nc2ccsc2-n2cncn2)cc1`, the IC50 was 43.6 µM in data set [4], greater than 50 µM in data set [1] and 45.6 µM in data set [5].

Take `Cc1nccnc1NC(=O)Cc1cccc2ccccc12`: the IC50 in data set [1] and in data set [5] was greater than 50 µM in each case.

On to `NC(=O)c1sccc1NC(=O)Cc1ccccc1`, for which the values for the IC50 in data set [4], in data set [1] and in data set [5] were 2.6 µM, greater than 50 µM and 4.4 µM, respectively.

Turning to `O=C(Cc1cccc2ccccc12)Nc1ccsc1-n1ccnc1`, the IC50 was 26.9 µM in data set [4], greater than 50 µM in data set [1] and 9 µM in data set [5]. In addition, the remaining at 0.5 h in data set [2] turned out to be 0%; in data set [3] it was 17%.
